Laboratory results: ChEMBL document CHEMBL2029317, “(Z)-2-(2-bromophenyl)-3-{[4-(1-methyl-piperazine)amino]phenyl}acrylonitrile (DG172): an orally bioavailable PPARβ/δ-selective ligand with inverse agonistic properties” (J Med Chem, 2012)
Active and inactive are the calls of the source. The calls are words filed in the database; no cut-off is given here.

target: T1, Peroxisome proliferator-activated receptor delta (Mus musculus) (UniProt P35396); test: Displacement of fluormone Pan-PPAR Green from mouse recombinant GST-tagged PPARbeta/delta LBD at 1 uM after 60 mins by TR-FRET assay
T1 sequence (whole entry): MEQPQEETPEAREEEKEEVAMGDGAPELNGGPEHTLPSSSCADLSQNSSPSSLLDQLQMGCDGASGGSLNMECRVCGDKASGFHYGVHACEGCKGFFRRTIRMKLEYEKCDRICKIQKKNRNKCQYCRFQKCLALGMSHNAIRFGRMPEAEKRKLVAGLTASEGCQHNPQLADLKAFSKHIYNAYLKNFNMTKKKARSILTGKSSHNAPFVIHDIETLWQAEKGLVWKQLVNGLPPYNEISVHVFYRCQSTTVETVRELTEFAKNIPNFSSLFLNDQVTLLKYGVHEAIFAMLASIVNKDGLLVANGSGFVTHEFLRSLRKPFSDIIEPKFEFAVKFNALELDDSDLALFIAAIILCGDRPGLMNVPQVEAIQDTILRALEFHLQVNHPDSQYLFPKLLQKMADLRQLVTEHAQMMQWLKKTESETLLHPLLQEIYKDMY
Procedure, shortened: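 Competitive binding by LanthaScreen TR-FRET: recombinant GST-PPARβ/δ LBD, detected through a terbium-labelled anti-GST antibody, was incubated with Fluormone Pan-PPAR Green. Compound was tested at 1 μM. Read-out is the 520 nm/495 nm emission ratio after terbium excitation, as averages of triplicates ± SD.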

Activity, active:
N#C/C(=C\c1ccc(NC2CCCCC2)cc1)c1ccccc1
COc1ccc(/C=C(\C#N)c2ccccc2)cc1
N#C/C(=C\c1ccc(Br)cc1)c1ccccc1
N#C/C(=C\c1ccc(N2CCOCC2)cc1)c1ccccc1
CN(C)c1ccc(/C=C(\C#N)c2ccccc2I)cc1
CN(C)c1ccc(/C=C(\C#N)c2ccc(F)cc2)cc1
N#C/C(=C\c1cccc(Br)c1)c1ccccc1
N#C/C(=C\c1ccc(Cl)cc1)c1ccccc1
CN(C)c1ccc(/C=C(\C#N)c2ccccc2Br)cc1
N#C/C(=C\c1ccc(Nc2ccccc2)cc1)c1ccccc1
CN(C)c1ccc(/C=C(\C#N)c2ccccc2[N+](=O)[O-])cc1
CN(C)c1ccc(/C=C(\C#N)c2ccccc2F)cc1
N#C/C(=C\c1ccc(N2CCCCCC2)cc1)c1ccccc1
N#C/C(=C\c1ccc(C(F)(F)F)cc1)c1ccccc1
CN(C)c1ccc(/C=C(\C#N)c2ccc([N+](=O)[O-])cc2)cc1
COc1ccccc1/C(C#N)=C/c1ccc(N(C)C)cc1
COc1ccc(/C(C#N)=C/c2ccc(N(C)C)cc2)cc1
CN1CCN(c2ccc(/C=C(\C#N)c3ccccc3)cc2)CC1
CN(C)Cc1ccc(/C=C(\C#N)c2ccccc2)cc1
N#C/C(=C\c1ccc(N)cc1)c1ccccc1
CN(C)c1ccc(/C=C(\C#N)c2ccc(Cl)cc2)cc1
N#C/C(=C\c1ccccc1Br)c1ccccc1
N#C/C(=C\c1ccc(N2CCCCC2)cc1)c1ccccc1
N#C/C(=C\c1ccccc1)c1ccccc1
CN(C)c1ccc(/C=C(\C#N)c2ccccc2C#N)cc1
CN(C)c1ccc(/C=C(\C#N)c2cccc(Cl)c2)cc1
N#C/C(=C\c1ccc(N2CCCC2)cc1)c1ccccc1
CC1CCN(c2ccc(/C=C(\C#N)c3ccccc3)cc2)CC1
CN(C)c1ccc(/C=C(\C#N)c2ccccc2C(F)(F)F)cc1
N#C/C(=C\c1ccc(N2CCNCC2)cc1)c1ccccc1

Activity, inactive:
CN(C)c1ccc(/C=C/c2ccccc2)cc1
CN(C)c1ccc(C(C#N)=Cc2ccccc2)cc1
CN(C)c1ccc(/C=C/C=C(\C#N)c2ccccc2)cc1
CN(C)c1ccc(CC(C#N)c2ccccc2)cc1 (racemic)

target: T1, Peroxisome proliferator-activated receptor delta (Mus musculus); test: Antagonist activity at PPARbeta/delta in mouse NIH3T3 cells coexpressing LexA assessed as decrease in L165,041-induced transcriptional activation at 1 uM after 48 hrs by luciferase reporter gene assay relative to control; type: functional, cell-based
Procedure, shortened: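 NIH3T3 cells were transfected with LexA-PPARα, -PPARβ/δ or -PPARγ fusion plasmids plus the 7L-TATAi luciferase reporter. From 4 h post-transfection, cells received inhibitory ligand (1 μM) for 48 h. Agonists followed: GW7647 300 nM (PPARα), L165,041 1 μM (PPARβ/δ) or GW1929 300 nM (PPARγ), or agonist solvent. Induction is luciferase activity with agonist relative to solvent; triplicates with t test.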

Activity, active:
N#C/C(=C\c1ccc(N2CCCCC2)cc1)c1ccccc1

target: T2, Peroxisome proliferator-activated receptor delta (Mus musculus, UniProt P35396); test: Inverse agonist activity at PPARbeta/delta in mouse C2C12 cells assessed as inhibition of Angptl4 expression after 24 hrs by RT-qPCR analysis; type: functional, cell-based
T2 sequence (P35396 whole entry): T1 sequence (whole entry)

IC50, > 500 nM:
CN(C)c1ccc(/C=C(\C#N)c2ccccc2)cc1
